Legend:
[1] = Cytotoxicity against human RD cells by MTS assay; format: toxicity, cell-based
Summary of the method: (§1)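 Treated, uninfected RD or HeLa cells are run alongside the matching enterovirus CPE assays, with viability read by MTS. CC50 is the concentration giving a 50% adverse effect on host cells.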

[2] = Cytotoxicity against african green monkey Vero E6 cells by MTS assay; format: toxicity, cell-based, Vero C1008; details: chlorocebus sabaeus
Summary of the method: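 Cytotoxicity is measured on treated, uninfected Vero E6 cells in parallel with the antiviral assays, using a standard MTS assay. CC50 is the concentration causing a 50% adverse effect on host cells.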

Enterovirus A71 [3] = assay: Antiviral activity against human Enterovirus 71 BrCr infected in human RD cells assessed as reduction of virus induced cytopathic effect incubated for 3 days by MTS assay; format: functional, organism-based; details: Enterovirus A, 72 h
Summary of the method: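 Confluent RD cells (EMEM, 10% heat-inactivated FBS) are infected with ~100 CCID50 of EV71 BrCr and treated with a compound dilution series. After 3 days at 37 °C, 5% CO2, residual viability is measured by MTS. EC50 is the concentration giving 50% antiviral effect, from at least 2–3 independent experiments.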

SARS-CoV-2 = assay: Antiviral activity against SARS-CoV-2 BetaCoV/Belgium/GHB-03021/2020 infected in african green monkey Vero cells assessed as decline in virus induced cytopathogenicity measured after 4 days by argon laser scanning microscopic analysis; format: functional, organism-based; details: Severe acute respiratory syndrome coronavirus 2, BetaCoV/Belgium/GHB-03021/2020, Vero, 96 h
Zika virus = assay: Antiviral activity against ZIKV MR766 infected in african green monkey Vero E6 cells assessed as decline in virus induced cytopathogenicity measured after 5 days by MTS based microscopic analysis; format: functional, organism-based; details: MR766, Vero C1008, 120 h
Summary of the method: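 Vero E6 cells (10^4/well) are seeded in MEM with 2% FCS and left to adhere overnight. Cells are then infected with ZIKV MR766 (passaged in C6/36 cells) and given 2-fold serial compound dilutions. After 5 days, CPE is scored by MTS and by microscopy of fixed, stained cells. EC50 is the 50% antiviral effect.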

[4] = Selectivity index, ratio of CC50 for human RD cells to EC50 for antiviral activity against human Enterovirus 71; format: toxicity; details: read-out: Ratio CC50/EC50
Summary of the method: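 SI is calculated as CC50 on uninfected RD cells divided by EC50 in the 3-day EV71 BrCr CPE-reduction MTS assay.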

rhinovirus B14 = assay: Antiviral activity against Human rhinovirus 14 infected in human HeLa cells assessed as reduction of virus induced cytopathic effect incubated for 3 days by MTS assay; format: functional, organism-based; details: Rhinovirus B, 72 h
Summary of the method: (§2)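 Same setup as the EV71 assay: confluent monolayers (Vero A for CVB3; HeLa for CVA21, EV68, HRV-A02, HRV-B14) are infected with virus and treated with a compound dilution series. Incubation is 3 days at 37 °C, 5% CO2, and residual viability is read by MTS. EC50 is the 50% effective concentration, mean of at least 2 independent experiments.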

enterovirus D68 = assay: Antiviral activity against Human enterovirus 68 infected in human HeLa cells assessed as reduction of virus induced cytopathic effect incubated for 3 days by MTS assay; format: functional, organism-based; details: Enterovirus D, 72 h; summary of the method: as §2
Coxsackievirus A21 = assay: Antiviral activity against Coxsackievirus 21 infected in human HeLa cells assessed as reduction of virus induced cytopathic effect incubated for 3 days by MTS assay; format: functional, organism-based; details: Enterovirus C, 72 h
Summary of the method: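 HeLa cells infected with coxsackievirus A21 (~100 CCID50) and treated with a compound dilution series, as in the EV71 set-up. Incubation was 3 days at 37 °C, 5% CO2, with residual viability quantified by MTS. EC50 is the concentration giving 50% antiviral effect. Values are means of ≥2 independent experiments.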

[5] = Cytotoxicity against human HeLa cells by MTS assay; format: toxicity, cell-based; summary of the method: as §1
rhinovirus A2 = assay: Antiviral activity against Human rhinovirus 2 infected in human HeLa cells assessed as reduction of virus induced cytopathic effect incubated for 3 days by MTS assay; format: functional, organism-based; details: Rhinovirus A, 72 h; summary of the method: as §2
[6] = Cytotoxicity against african green monkey Vero cells by MTS assay; format: toxicity, cell-based; details: chlorocebus sabaeus
Coxsackievirus B3 = assay: Antiviral activity against Coxsackievirus B3 infected in african green monkey Vero cells assessed as reduction of virus induced cytopathic effect incubated for 3 days by MTS assay; format: functional, organism-based; details: Enterovirus B, 72 h; summary of the method: as §2
METTL3/METTL14 = METTL3/METTL14 (Homo sapiens, UniProt Q86U44); assay: Inhibition of human recombinant full length METTL3/human N-terminal FLAG-tagged METTL14 expressed in SF9 cells assessed as methyltransferase residual activity using ssRNA 5'-rUrArC rArCrU rCrGrA rUrCrU rGrGrA rCrUrA rArArG rCrUrG rCrUrC -3' as substrate incubated for 20 mins followed by H-SAM addition measured after 2 hrs by radio isotope reaction system analysis
Summary of the method: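 Compound is pre-incubated for 20 min at room temperature, then 1 μM [3H-methyl]SAM is added for 2 h at room temperature. Activity is reported as % remaining, screened at 100 μM, with IC50 from curve fits.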

Enterovirus A71 [7] = assay: Antiviral activity against human enterovirus 71 infected in african green monkey vero cells; format: functional, organism-based; details: Enterovirus A

Chain of METTL3/METTL14 (Q86U44 whole entry): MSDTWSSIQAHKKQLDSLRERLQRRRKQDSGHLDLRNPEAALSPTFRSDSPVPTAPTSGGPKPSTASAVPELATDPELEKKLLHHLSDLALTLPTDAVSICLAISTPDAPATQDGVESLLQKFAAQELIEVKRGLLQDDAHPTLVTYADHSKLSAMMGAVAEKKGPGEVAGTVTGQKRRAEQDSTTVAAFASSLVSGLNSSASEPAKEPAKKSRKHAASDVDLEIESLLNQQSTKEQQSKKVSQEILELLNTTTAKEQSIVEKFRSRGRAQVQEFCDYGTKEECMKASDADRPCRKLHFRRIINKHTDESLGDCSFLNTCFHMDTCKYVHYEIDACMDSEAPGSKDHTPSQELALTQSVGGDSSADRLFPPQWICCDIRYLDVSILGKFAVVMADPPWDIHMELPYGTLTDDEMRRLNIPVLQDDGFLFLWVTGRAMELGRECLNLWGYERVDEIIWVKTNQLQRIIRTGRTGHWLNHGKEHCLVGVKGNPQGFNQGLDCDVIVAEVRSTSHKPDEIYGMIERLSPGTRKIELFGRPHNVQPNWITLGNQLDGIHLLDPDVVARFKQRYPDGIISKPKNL
Chain of METTL3/METTL14 (Q9HCE5 whole entry, further chain): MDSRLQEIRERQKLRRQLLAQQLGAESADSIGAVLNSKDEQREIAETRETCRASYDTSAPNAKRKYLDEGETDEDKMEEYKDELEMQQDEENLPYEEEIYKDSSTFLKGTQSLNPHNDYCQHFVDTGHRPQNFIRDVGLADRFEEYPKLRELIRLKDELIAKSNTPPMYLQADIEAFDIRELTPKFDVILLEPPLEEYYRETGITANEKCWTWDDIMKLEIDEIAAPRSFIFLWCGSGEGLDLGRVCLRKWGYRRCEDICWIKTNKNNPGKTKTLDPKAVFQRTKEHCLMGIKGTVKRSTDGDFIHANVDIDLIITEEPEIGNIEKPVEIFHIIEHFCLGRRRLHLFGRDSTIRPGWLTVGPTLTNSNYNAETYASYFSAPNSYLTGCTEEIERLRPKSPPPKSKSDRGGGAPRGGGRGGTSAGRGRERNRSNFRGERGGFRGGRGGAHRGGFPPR

Structure (SMILES)	CC50 [1] [µM]	CC50 [2] [µM]	EC50 (Enterovirus A71 [3]) [µM]	EC50 (SARS-CoV-2) [µM]	EC50 (Zika virus) [µM]	selectivity ratio [4]	EC50 (rhinovirus B14) [µM]	EC50 (enterovirus D68) [µM]	EC50 (Coxsackievirus A21) [µM]	CC50 [5] [µM]	EC50 (rhinovirus A2) [µM]	CC50 [6] [µM]	EC50 (Coxsackievirus B3) [µM]	IC50 (METTL3/METTL14) [µM]	EC50 (Enterovirus A71 [7]) [µM]
OC[C@H]1O[C@@H](n2cnc3c(N4CCc5ccccc54)ncnc32)[C@H](O)[C@@H]1O	> 100	> 100	> 100	> 100	> 100										
CSC[C@H]1O[C@@H](n2cnc3c(NCc4ccc(Cl)cc4)ncnc32)[C@H](O)[C@@H]1O	> 100	> 100	8.05	> 100	> 100	> 12.1									
OC[C@H]1O[C@@H](n2cnc3c(NCc4cccc(S(F)(F)(F)(F)F)c4)ncnc32)[C@H](O)[C@@H]1O	> 100	> 100	0.102	> 100	> 100	> 1280	> 100	> 100	31.7	88.7	> 100	> 100	> 100		
Cc1cccc(CNc2ncnc3c2ncn3[C@@H]2O[C@H](CO)[C@@H](O)[C@H]2O)c1	> 100	> 100	0.094	> 100	> 100	> 1060	> 100	8.9	36.4	> 100	> 100	> 100	> 100		
C[C@@]1(O)[C@H](O)[C@@H](CO)O[C@H]1n1ccc2c(N)ncnc21 [BETA-2'-C-METHYL-7-DEAZA-ADENOSINE]		> 300			20										
OC[C@H]1O[C@@H](n2ccc3c(NCc4cccc(Cl)c4)ncnc32)[C@H](O)[C@@H]1O	> 20	> 100	0.065	> 100	> 100	> 301								58.8	
C[C@H](NP(=O)(OC[C@H]1O[C@@H](n2ccc3c(NCc4cccc(C(F)(F)F)c4)ncnc32)[C@H](O)[C@@H]1O)Oc1ccccc1)C(=O)OCc1ccccc1 (stereo not given in full)	42.5	> 100	0.6	> 100		70.8									
CSC[C@H]1O[C@@H](n2cnc3c(NCc4cccc(C)c4)ncnc32)[C@H](O)[C@@H]1O	> 75	> 100	0.898	> 100	> 100	> 83.5	> 100	> 100	> 100	> 100	> 100	> 50	> 100		
CSC[C@H]1O[C@@H](n2cnc3c(NC(C)c4ccccc4Cl)ncnc32)[C@H](O)[C@@H]1O (stereo not given in full)	> 100	> 100	> 100	> 100	> 100										
CSC[C@H]1O[C@@H](n2ccc3c(NCc4cccc(Cl)c4)ncnc32)[C@H](O)[C@@H]1O	> 100	> 100	> 75	> 100	> 100										
OC[C@H]1O[C@@H](n2cnc3c(NCc4ccccc4Cl)ncnc32)[C@H](O)[C@@H]1O	28.2	> 100	0.117	> 100	> 100	241									
COC(=O)[C@H](CCSC[C@H]1O[C@@H](n2cnc3c(NCc4cccc(Cl)c4)ncnc32)[C@H](O)[C@@H]1O)NC(=O)C(F)(F)F	> 100	> 100	4.5	> 100	> 100	> 16.9	> 100	> 100	54.6	> 100	> 100	> 100	> 100		
OC[C@H]1O[C@@H](n2cnc3c(NCc4cccc(Cl)c4)ncnc32)[C@H](O)[C@@H]1O	42.7	> 100	0.106	> 100	> 100	403									
CC(Nc1ncnc2c1ncn2[C@@H]1O[C@H](CO)[C@@H](O)[C@H]1O)c1ccccc1Cl (stereo not given in full)	> 100	> 100	> 100	> 100	> 100										
CSC[C@H]1O[C@@H](n2cnc3c(NCc4cccc(C(F)(F)F)c4)ncnc32)[C@H](O)[C@@H]1O	> 100	> 100	> 20	> 100	> 100										
CSC[C@H]1O[C@@H](n2cnc3c(NCc4cccc(S(F)(F)(F)(F)F)c4)ncnc32)[C@H](O)[C@@H]1O	23.5	46.4	1.85	> 100	> 100	12.7									
CSC[C@H]1O[C@@H](n2cnc3c(NC(C)c4cccc(Cl)c4)ncnc32)[C@H](O)[C@@H]1O (stereo not given in full)	44.3	50.8	4.21	> 100	> 100	10.5									
C#C[C@@]1(O)[C@H](O)[C@@H](CO)O[C@H]1n1ccc2c(N)ncnc21															0.625
CSC[C@H]1O[C@@H](n2cnc3c(N4CCc5ccccc54)ncnc32)[C@H](O)[C@@H]1O	64.9	> 100	19	> 100	> 100	3.4									
OC[C@H]1O[C@@H](n2ccc3c(NCc4cccc(C(F)(F)F)c4)ncnc32)[C@H](O)[C@@H]1O	> 100	> 100	0.101	> 100	> 100	> 1070	> 100	91.2	19.9	> 100	> 100	> 100	> 100	129	
CSC[C@H]1O[C@@H](n2cnc3c(NCc4cccc(Cl)c4)ncnc32)[C@H](O)[C@@H]1O	> 20	> 100	0.53	> 100	> 100	> 37.7								184	
CC(Nc1ncnc2c1ncn2[C@@H]1O[C@H](CO)[C@@H](O)[C@H]1O)c1cccc(Cl)c1 (stereo not given in full)	> 100	> 100	1.07	> 100	> 100	> 93.5	> 100	> 100	> 100	> 100	> 100	> 100	> 100		
CSC[C@H]1O[C@@H](n2cnc3c(NCc4ccccc4Cl)ncnc32)[C@H](O)[C@@H]1O	> 100	> 100	2.61	> 100	> 100	> 38.3									
OC[C@H]1O[C@@H](n2cnc3c(NCc4ccc(Cl)cc4)ncnc32)[C@H](O)[C@@H]1O	> 100	> 100	0.236	> 100	> 100	> 424									
CCOC(=O)/C=C/[C@H](C[C@@H]1CCNC1=O)NC(=O)[C@@H](CC(=O)[C@@H](NC(=O)c1cc(C)on1)C(C)C)Cc1ccc(F)cc1	> 1					> 111									
C[C@H](NP(=O)(OC[C@H]1O[C@@H](n2cnc3c(NCc4cccc(C(F)(F)F)c4)ncnc32)[C@H](O)[C@@H]1O)Oc1ccccc1)C(=O)OCc1ccccc1 (stereo not given in full)	9.18		0.017	> 100		542									
